Measured values: ChEMBL document CHEMBL3632581, “Dimers of Melampomagnolide B Exhibit Potent Anticancer Activity against Hematological and Solid Tumor Cells” (J Med Chem, 2015)

Legend:
K562 = assay: Cytotoxicity against human K562 cells after 48 hrs by SRB assay; format: functional; settings: K562, 48 h; for CC50: read-out: LC50 (the source's name)
In short: (§1)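 NCI-60 five-dose screen at 10−8 to 10−4 M. Cells were plated at 5,000–40,000/well in RPMI 1640 with 5% FBS and 2 mM L-glutamine, then preincubated 24 h, and time-zero plates were TCA-fixed. Compound was added from DMSO stocks and exposed 48 h at 37 °C. Cells were TCA-fixed, SRB-stained, and read at 515 nm. LC50 is the concentration halving the cell population through cell death.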

[1] = Antileukemic activity against human AML02 cells after 24 hrs by annexin V/7-AAD staining-based flow cytometric analysis; format: functional, cell-based
In short: (§2)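 Primary AML specimens from consenting donors, isolated by Ficoll-Paque gradient and sometimes cryopreserved. Cells were held 1 h in serum-free IMDM with 20% BIT 9500, LDL and β-mercaptoethanol before drug (DMSO stock diluted in PBS, ≤0.5% DMSO final). Exposure was 24 h over 0.5-10 μM. Annexin V/7-AAD double-negative cells, normalized to vehicle, gave the EC50. Run in triplicate.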

SNB-75 = assay: Cytotoxicity against human SNB75 cells after 48 hrs by SRB assay; format: functional; settings: SNB-75, 48 h; for CC50: read-out: LC50 (the source's name); in short: as §1
SF-539 = assay: Cytotoxicity against human SF539 cells after 48 hrs by SRB assay; format: functional; settings: SF-539, 48 h; for CC50: read-out: LC50 (the source's name); in short: as §1
UACC-62 = assay: Cytotoxicity against human UACC62 cells after 48 hrs by SRB assay; format: functional; settings: UACC-62, 48 h; for CC50: read-out: LC50 (the source's name)
In short: (§3)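 NCI-60 screen: cells grown in RPMI 1640 with 5% FBS and 2 mM L-glutamine, plated at 5,000–40,000 cells/well by doubling time, and preincubated 24 h at 37 °C before drug. Drug was diluted from DMSO stock and given at five concentrations, 10−4 to 10−8 M, for 48 h. Cells fixed with cold TCA, SRB stained, OD read at 515 nm against time-zero and vehicle plates. LC50 taken as the concentration that halves cell population through cell death.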

NCI-H460 = assay: Cytotoxicity against human NCI-H460 cells after 48 hrs by SRB assay; format: functional; settings: NCI-H460, 48 h; for CC50: read-out: LC50 (the source's name); in short: as §1
T47D = assay: Cytotoxicity against human T47D cells after 48 hrs by SRB assay; format: functional; settings: for CC50: read-out: LC50 (the source's name); in short: as §3
MCF7 = assay: Cytotoxicity against human MCF7 cells after 48 hrs by SRB assay; format: functional; settings: MCF7, 48 h
In short: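 NCI-60 screen: cells in RPMI 1640 with 5% FBS and 2 mM L-glutamine, preincubated 24 h at 37 °C. Compound was then added for 48 h at five concentrations (10−4 to 10−8 M). Cells were fixed with cold TCA and stained with 0.4% SRB in 1% acetic acid, and OD read at 515 nm. GI50 is the concentration halving net protein increase versus control.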

Malme-3M = assay: Cytotoxicity against human MALME-3M cells after 48 hrs by SRB assay; format: functional; settings: for CC50: read-out: LC50 (the source's name); in short: as §1
CCRF-CEM = assay: Cytotoxicity against human CCRF-CEM cells after 48 hrs by SRB assay; format: functional; settings: for CC50: read-out: LC50 (the source's name); in short: as §1
SW-620 = assay: Cytotoxicity against human SW620 cells after 48 hrs by SRB assay; format: functional; settings: SW-620, 48 h; for CC50: read-out: LC50 (the source's name); in short: as §3
SR = assay: Cytotoxicity against human SR cells after 48 hrs by SRB assay; format: functional; settings: for CC50: read-out: LC50 (the source's name); in short: as §3
[2] = Cytotoxicity against human NCI-ADR-RES cells after 48 hrs by SRB assay; format: functional; settings: for CC50: read-out: LC50 (the source's name); in short: as §1
[3] = Antileukemic activity against human AML01 cells after 24 hrs by annexin V/7-AAD staining-based flow cytometric analysis; format: functional, cell-based; in short: as §2
[4] = Antileukemic activity against human AML03 cells after 24 hrs by annexin V/7-AAD staining-based flow cytometric analysis; format: functional, cell-based; in short: as §2
HCT-116 = assay: Cytotoxicity against human HCT116 cells after 48 hrs by SRB assay; format: functional; settings: HCT-116, 48 h; for CC50: read-out: LC50 (the source's name); in short: as §1
HCC 2998 = assay: Cytotoxicity against human HCC2998 cells after 48 hrs by SRB assay; format: functional; settings: HCC 2998, 48 h; for CC50: read-out: LC50 (the source's name); in short: as §1
TK-10 = assay: Cytotoxicity against human TK10 cells after 48 hrs by SRB assay; format: functional; settings: TK-10, 48 h; for CC50: read-out: LC50 (the source's name); in short: as §3
RPMI-8226 = assay: Cytotoxicity against human RPMI8226 cells after 48 hrs by SRB assay; format: functional; settings: RPMI-8226, 48 h; for CC50: read-out: LC50 (the source's name); in short: as §1
NCI-H522 = assay: Cytotoxicity against human NCI-H522 cells after 48 hrs by SRB assay; format: functional; settings: NCI-H522, 48 h; for CC50: read-out: LC50 (the source's name); in short: as §1
[5] = Antileukemic activity against human AML04 cells after 24 hrs by annexin V/7-AAD staining-based flow cytometric analysis; format: functional, cell-based; in short: as §2
HT-29 = assay: Cytotoxicity against human HT-29 cells after 48 hrs by SRB assay; format: functional; settings: HT-29, 48 h; for CC50: read-out: LC50 (the source's name); in short: as §1
[6] = Antileukemic activity against human AML05 cells after 24 hrs by annexin V/7-AAD staining-based flow cytometric analysis; format: functional, cell-based; in short: as §2
HCT-15 = assay: Cytotoxicity against human HCT15 cells after 48 hrs by SRB assay; format: functional; settings: HCT-15, 48 h; for CC50: read-out: LC50 (the source's name); in short: as §1
OVCAR-5 = assay: Cytotoxicity against human OVCAR5 cells after 48 hrs by SRB assay; format: functional; settings: OVCAR-5, 48 h; for CC50: read-out: LC50 (the source's name); in short: as §1
A498 = assay: Cytotoxicity against human A498 cells after 48 hrs by SRB assay; format: functional; settings: A498, 48 h; for CC50: read-out: LC50 (the source's name); in short: as §1
CAKI-1 = assay: Cytotoxicity against human Caki1 cells after 48 hrs by SRB assay; format: functional; settings: CAKI-1, 48 h; for CC50: read-out: LC50 (the source's name); in short: as §1
PC-3 = assay: Cytotoxicity against human PC3 cells after 48 hrs by SRB assay; format: functional; settings: PC-3, 48 h; in short: as §1
[7] = Cytotoxicity against human EKVX cells after 48 hrs by SRB assay; format: functional; settings: for CC50: read-out: LC50 (the source's name); in short: as §1
HOP-62 = assay: Cytotoxicity against human HOP62 cells after 48 hrs by SRB assay; format: functional; settings: HOP-62, 48 h; for CC50: read-out: LC50 (the source's name); in short: as §1
SK-MEL-2 = assay: Cytotoxicity against human SK-MEL-2 cells after 48 hrs by SRB assay; format: functional; settings: SK-MEL-2, 48 h; for CC50: read-out: LC50 (the source's name); in short: as §1
OVCAR-8 = assay: Cytotoxicity against human OVCAR8 cells after 48 hrs by SRB assay; format: functional; settings: OVCAR-8, 48 h; for CC50: read-out: LC50 (the source's name); in short: as §1

C=C1C(=O)O[C@H]2[C@H]1CC/C(COC(=O)NCCCCNC(=O)OC/C1=C/CC[C@@]3(C)O[C@H]3[C@H]3OC(=O)C(=C)[C@@H]3CC1)=C\CC[C@@]1(C)O[C@@H]21
GI50 (K562): 660 nM | CC50 (K562): > 100 µM | EC50 [1]: 2000 nM | GI50 (SNB-75): 2190 nM | CC50 (SNB-75): 66.3 µM | GI50 (SF-539): 1550 nM | CC50 (SF-539): 8.84 µM | GI50 (UACC-62): 750 nM | CC50 (UACC-62): 7.06 µM | GI50 (NCI-H460): 4.61 µM | CC50 (NCI-H460): 60.7 µM | GI50 (T47D): 1510 nM | CC50 (T47D): > 100 µM | GI50 (MCF7): 380 nM | GI50 (Malme-3M): 450 nM | CC50 (Malme-3M): 8.43 µM | GI50 (CCRF-CEM): 270 nM | CC50 (CCRF-CEM): > 100 µM | GI50 (SW-620): 580 nM | CC50 (SW-620): 5.56 µM | GI50 (SR): 540 nM | CC50 (SR): > 100 µM | GI50 [2]: 37.7 µM | CC50 [2]: > 100 µM | EC50 [3]: 2200 nM | EC50 [4]: 7.3 µM | GI50 (HCT-116): 1120 nM | CC50 (HCT-116): 6.19 µM | GI50 (HCC 2998): 2350 nM | CC50 (HCC 2998): 9.73 µM | GI50 (TK-10): 1610 nM | CC50 (TK-10): 11.3 µM | GI50 (RPMI-8226): 540 nM | CC50 (RPMI-8226): > 100 µM | GI50 (NCI-H522): 160 nM | CC50 (NCI-H522): 840 nM | EC50 [5]: 4.2 µM | GI50 (HT-29): 600 nM | CC50 (HT-29): > 100000 nM | EC50 [6]: 2000 nM | GI50 (HCT-15): 5610 nM | CC50 (HCT-15): 56.3 µM | GI50 (OVCAR-5): 1750 nM | CC50 (OVCAR-5): 7.79 µM | GI50 (A498): 6.36 µM | CC50 (A498): 43.9 µM | GI50 (CAKI-1): 10.8 µM | CC50 (CAKI-1): 49.1 µM | GI50 (PC-3): 2550 nM | LC50 (concentration killing half the cell population) (PC-3): 30.5 µM | GI50 [7]: 3690 nM | CC50 [7]: 37.3 µM | GI50 (HOP-62): 3840 nM | CC50 (HOP-62): 46.1 µM | GI50 (SK-MEL-2): 1770 nM | CC50 (SK-MEL-2): 29.3 µM | GI50 (OVCAR-8): 2180 nM | CC50 (OVCAR-8): 40.2 µM

C=C1C(=O)O[C@H]2[C@H]1CC/C(COC(=O)NCCCCCCCCNC(=O)OC/C1=C/CC[C@@]3(C)O[C@H]3[C@H]3OC(=O)C(=C)[C@@H]3CC1)=C\CC[C@@]1(C)O[C@@H]21
GI50 (K562): 340 nM | CC50 (K562): > 100 µM | EC50 [1]: 1200 nM | GI50 (SNB-75): 1250 nM | CC50 (SNB-75): 9.84 µM | GI50 (SF-539): 230 nM | CC50 (SF-539): 2.26 µM | GI50 (UACC-62): 190 nM | CC50 (UACC-62): 1.72 µM | GI50 (NCI-H460): 1.75 µM | CC50 (NCI-H460): 9.02 µM | GI50 (T47D): 320 nM | CC50 (T47D): > 100 µM | GI50 (MCF7): 220 nM | CC50 (MCF7; read-out: LC50 (the source's name)): 4.3 µM | GI50 (Malme-3M): 190 nM | CC50 (Malme-3M): 0.92 µM | GI50 (CCRF-CEM): 250 nM | CC50 (CCRF-CEM): > 100 µM | GI50 (SW-620): 230 nM | CC50 (SW-620): 3.37 µM | GI50 (SR): 310 nM | CC50 (SR): > 100 µM | GI50 [2]: 3.91 µM | CC50 [2]: 82 µM | EC50 [3]: 2600 nM | EC50 [4]: 2.9 µM | GI50 (HCT-116): 190 nM | CC50 (HCT-116): 0.83 µM | GI50 (HCC 2998): 1200 nM | CC50 (HCC 2998): 5.28 µM | GI50 (TK-10): 280 nM | CC50 (TK-10): 2.95 µM | GI50 (RPMI-8226): 250 nM | CC50 (RPMI-8226): > 100 µM | GI50 (NCI-H522): 180 nM | CC50 (NCI-H522): 890 nM | EC50 [5]: 3.7 µM | GI50 (HT-29): 220 nM | CC50 (HT-29): 2270 nM | EC50 [6]: 2300 nM | GI50 (HCT-15): 340 nM | CC50 (HCT-15): 4.18 µM | GI50 (OVCAR-5): 260 nM | CC50 (OVCAR-5): 4.04 µM | GI50 (A498): 1.69 µM | CC50 (A498): 5.83 µM | GI50 (CAKI-1): 0.65 µM | CC50 (CAKI-1): 4.79 µM | GI50 (PC-3): 380 nM | LC50 (concentration killing half the cell population) (PC-3): 5.2 µM | GI50 [7]: 1190 nM | CC50 [7]: 4.99 µM | GI50 (HOP-62): 1530 nM | CC50 (HOP-62): 7.95 µM | GI50 (SK-MEL-2): 600 nM | CC50 (SK-MEL-2): 17 µM | GI50 (OVCAR-8): 320 nM | CC50 (OVCAR-8): 6.77 µM
